Assay results taken from PubChem BioAssay AID1656 (Sanford-Burnham Center for Chemical Genomics, 2009).
Among all 240,000 compounds or so, about 950 (0.4%) were called active.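 Rule for the calls: active = lipid droplet intensity inhibited by at least 50%, with more than 500 cells counted; inconclusive = wells with under 300 cells, treated as cytotoxic; inactive = the rest.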 Only a selection was taken, and actives are over-represented in it overall.

Assay: inhibitors of hepatocyte lipid droplet formation, primary screen, imaging, high-throughput imaging, BODIPY stain (AID 1656);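 for cell count: cells counted across two imaged fields per well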
Settings: AML12 mouse hepatocytes, oleate lipid droplets, at 6.5 µM; cell count: measured here: cell count, cytotoxicity flag; inhibition: stronger effect = higher value
In short: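 Material: mouse AML12 hepatocyte cell line, fixed after treatment; Timing: compound with oleate, overnight; Technique: high-content imaging of BODIPY-stained droplets and DAPI nuclei; Probe or stimulus: oleate, 100 µM final; Dosing: compound at 6.5 µM only.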

Structure (SMILES) | cell count [cells] | inhibition
Cc1ccc(CNC(=O)CCS(=O)(=O)c2ccc3c(c2)CC(C)N3C(=O)C2CC2)o1 (stereo unspecified) | 715 | -2.5% (inactive)
CCOc1ccc(CCNC(=O)CCc2nnc3ccc(N4CCCC4)nn23)cc1OCC | 752 | 69.5% (active)
CCN1C(=O)/C(=C2/Sc3ccccc3N2CCCS(=O)(=O)O)SC1=S | 691 | -5.7% (inactive)
CSc1ccccc1C(=O)NCc1ccccc1 | 673 | 4% (inactive)
COc1ccc(-c2nonc2NC(=O)c2oc3ccc(F)cc3c2C)cc1OC | 738 | 39.5% (inactive)
CCOc1ccc(-n2c(SCC(=O)OC)nc3sc4c(c3c2=O)CCN(C)C4)cc1 | 796 | 4.9% (inactive)
O=C(NCCCN1CCOCC1)c1cc(-c2ccccc2F)no1 | 726 | 6.3% (inactive)
O=C(Cn1cnc2cc([N+](=O)[O-])ccc2c1=O)NC(=O)NCc1ccccc1 | 618 | -1% (inactive)
CC(NC(=O)CNC(=O)Cc1cccc2ccccc12)c1ccc(S(N)(=O)=O)cc1 (stereo unspecified) | 734 | 13.3% (inactive)
CCOc1ccc(CCNC(=O)Nc2ccccc2)cc1OCC | 809 | 118% (active)
CN(C)c1ccc(Nc2c3c4c(cccc4n(C)c2=O)C(=O)c2ccccc2-3)cc1 | 681 | 75.9% (active)
O=C1/C(=C/c2ccc(F)cc2)SC(=S)N1CCCC(=O)N1CCCCC1CCO (stereo unspecified) | 789 | -7.9% (inactive)
O=C(NCCCN1CCCC1=O)C(=O)NCC1OCCN1S(=O)(=O)c1ccc(Br)cc1 (stereo unspecified) | 666 | -6.7% (inactive)
Cc1nc(SCC(=O)Nc2cc(C)on2)c2c3c(sc2n1)CCCC3 | 678 | 5.3% (inactive)
CCC(CC)NC(=O)/C=C/c1cccc([N+](=O)[O-])c1 | 628 | -7.2% (inactive)
COc1ccc(CCNC(=O)CCCCCNC(=O)N2CCn3c2nc2ccccc23)cc1OC | 692 | 0.7% (inactive)
COc1ccc(CCNC(=O)COC(=O)/C=C/c2cccs2)cc1OC | 727 | 2.8% (inactive)
CCCc1cc(C(=O)N2CCCC(CO)(CCCc3ccccc3)C2)n(C)n1 (stereo unspecified) | 631 | -27.5% (inactive)
Cc1c(C(=O)NCc2ccccc2)cnn1-c1ccccc1 | 684 | 56.3% (active)
O=C(CN1CCc2cc3c(cc2C1)OCCCO3)Nc1ccccc1 | 784 | 77.1% (active)
CCOc1ccc(CCNC(=O)C2=C(C)C(=O)OC23CCC(C)CC3)cc1OCC (stereo unspecified) | 788 | 17.6% (inactive)
O=[N+]([O-])c1cc(C(F)(F)F)ccc1NN=C1CCCC1 | 631 | 1.6% (inactive)
CCc1ccc2nc(N(CCCN(C)C)C(=O)c3ccc4c(c3)OCCO4)sc2c1 | 802 | 0% (inactive)
O=C(NC(=S)Nc1ccccc1N1CCCCC1)c1ccc(F)cc1 | 720 | 8.8% (inactive)
O=c1[nH]cccc1-c1nc2ccccc2n1Cc1ccc(Cl)cc1 | 844 | 10.1% (inactive)
CSCCC(NS(=O)(=O)c1ccccc1F)C(=O)N1CC=C(c2ccccc2)CC1 (stereo unspecified) | 678 | -35.6% (inactive)
CCC(C)[C@H](NC(=O)N1CCn2c1nc1ccccc12)C(=O)NCc1ccc(OC)cc1 (stereo partly specified) | 712 | 28% (inactive)

Structure (SMILES) | cell count [cells] | inhibition
COc1ccc(/C=N/N=C2/C(=O)Nc3ccccc32)cc1O | 676 | 9.7% (inactive)
O=C1Nc2ccc(Br)cc2/C1=N/N=C/C1=C(N2CCOCC2)C(=C\c2ccccc2)/CC1 | 750 | 55.6% (active)
Cc1cc(C(C)(C)C)n2nc(C)c(-c3ccccc3)c2n1 | 401 | 2% (inactive)
Cc1ccc(NC(=O)O/N=C/c2cccc([N+](=O)[O-])c2)cc1 | 427 | -4.6% (inactive)
CC(C)(C)NS(=O)(=O)c1ccc(NC(=O)C2CCCO2)cc1 (stereo unspecified) | 829 | 2.6% (inactive)
O=C(CCCN1C(=O)/C(=C\c2ccco2)SC1=S)Nc1cccc2ccccc12 | 553 | -6.6% (inactive)
CC(=O)c1cccc(NC(=O)CN2C(=O)c3cccnc3Oc3ccc(Cl)cc32)c1 | 693 | -16.7% (inactive)
CCc1ccc(NC(=O)C(C)OC(=O)/C=C/c2cccc([N+](=O)[O-])c2)cc1 (stereo unspecified) | 651 | 60% (active)
COc1cccc(C(=O)N/N=C(\C)c2cccc(NC(=O)c3ccc(F)cc3)c2)c1OC | 678 | -6.8% (inactive)
COc1ccc(/C=N/NC(=O)c2ccccc2)cc1OS(=O)(=O)c1ccccc1 | 657 | -6% (inactive)
Cc1cccc(N2CCN(C(=O)c3cccc(N4C(=O)C5C6C=CC(C6)C5C4=O)c3)CC2)c1C (stereo unspecified) | 793 | -0.4% (inactive)
COc1ccc(/C=C(\NC(=O)c2ccc(OCC(C)C)cc2)C(=O)OCc2ccco2)cc1 | 607 | 74.3% (active)
COc1ccc(C)cc1Nc1n[n+](-c2ccccc2)c(-c2cccc(Cl)c2Cl)s1 | 778 | -4.7% (inactive)
COc1ccc(NC(=O)CN2C(=O)CSc3ccc(S(=O)(=O)N4CCC(C)CC4)cc32)cc1 | 698 | -8.1% (inactive)
CCn1cc(CN2CCN(CC(C)(C)C)C(CCO)C2)c2ccccc21 (stereo unspecified) | 814 | 5.1% (inactive)
Cc1cccnc1CC(C)NC(=O)c1cc(COc2cncc(Cl)c2)on1 (stereo unspecified) | 704 | 3.6% (inactive)
Cc1ccccc1NC(=O)CSc1ccc2nnc(-c3ccccn3)n2n1 | 640 | 22.7% (inactive)
CC(C)c1ccc(N(C(=O)c2ccco2)C(C(=O)NC2CCCC2)c2cccnc2)cc1 (stereo unspecified) | 761 | -17.7% (inactive)
Cc1cc(CN(C)C(=O)c2cc(COc3ccc(C)c(C)c3)on2)n[nH]1 | 697 | -6.7% (inactive)
CC(=O)c1ccc(N2CCN(C(=O)C3CCN(S(=O)(=O)c4ccc5c(c4)CC(C)N5C(=O)C4CC4)CC3)CC2)cc1 (stereo unspecified) | 672 | -0.3% (inactive)
CCSc1nsc(NC(=O)Nc2ccccc2OC)n1 | 808 | -10.6% (inactive)
CCOC(=O)CC1C(=O)NCCN1c1nc2c(C)cccn2c(=O)c1/C=C1\SC(=S)N(C(C)CC)C1=O (stereo unspecified) | 696 | 36.8% (inactive)
CC(C)=CCCC(C)CN1CCC(n2nccc2NC(=O)c2ccccc2)CC1 (stereo unspecified) | 722 | 2.9% (inactive)
CC(C)(C)NC(=O)Cn1cnc2cc([N+](=O)[O-])ccc2c1=O | 720 | 58.1% (active)
Cc1c2cnn(CC(=O)NCc3ccccn3)c(=O)c2c(C)n1Cc1ccc(Cl)cc1 | 683 | -9.1% (inactive)
CC(=O)N1CCN(c2ccccc2NC(=S)NC(=O)c2cc3ccccc3o2)CC1 | 682 | 29.4% (inactive)
